# Assay results taken from paper PMC5198934 (Saudi Journal of Biological Sciences, 2015).
# Tests used:
# FRAP assay = conditions: for FRAP (10 μg/mL): absorbance at 593 nm, 30 min, triplicate
# In short: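 Working reagent: 300 mM acetate buffer pH 3.6, 10 mM TPTZ in 40 mM HCl, and 20 mM FeCl3·6H2O, mixed 10:1:1 and warmed to 37 °C. Methanolic samples reacted 30 min. Ascorbic acid in water used as standard, methanol as blank. Fe²⁺–TPTZ complex read at 593 nm. Triplicate, mean reported.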
# [1] = ABTS radical scavenging assay; conditions: 10 min, absorbance at 734 nm, triplicate, mean ± SD
# In short: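 ABTS•+ formed from 7 mM ABTS in water plus 2.45 mM potassium persulfate, kept dark at room temperature 12–16 h, then diluted in methanol to A734 0.70 ± 0.02 at 30 °C. Methanolic compound dilutions (20 µL) added to 180 µL radical, 10 min in dark, A734. Controls: methanol blank, ascorbic acid reference. Fresh radical each run. Triplicate. % scavenging versus blank gives IC50.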
# [2] = DPPH radical scavenging assay; conditions: 30 min, absorbance at 517 nm, triplicate, mean ± SD
# In short: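 DPPH dissolved in methanol (180 µL) mixed with 20 µL methanolic compound solutions at 0.1, 1, 10 and 100 μg/mL. Mixture shaken, held 30 min at room temperature in dark, A517. Controls: methanol blank, ascorbic acid positive. Triplicate. % scavenging = (A blank − A test)/A blank × 100; IC50 from concentration–scavenging plot.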
# [3] = SRB cytotoxicity assay, MDCK cells; format: cell-based, canine; conditions: dog
# In short: (§1)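 HeLa cells were grown in DMEM; CaSki and MDCK in RPMI-1640. All media had 10% FBS and 1% antibiotic–antimycotic, at 37 °C, 5% CO2. Cells seeded at 5×10^3/well overnight, triplicate, then given four concentrations for 48 h. Untreated cells served as control. SRB staining: ice-cold 70% acetone fixation, 0.4% SRB, Tris solubilisation, A540. IC50 from cancer lines, CC50 from MDCK, TI derived.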
# Caski cancer cell = test: SRB anticancer assay, Caski cells; format: cell-based
# In short: as §1
# Hela cancer cell = test: SRB anticancer assay, Hela cells; format: cell-based, Human
# In short: as §1
SMILES,FRAP absorption value (FRAP assay; Fe3+ reducing power),FRAP (10 μg/mL) (FRAP assay),IC50 ABTS [1],IC50 DPPH [2],CC50 at 48 h [3],TI (therapeutic index) (Caski cancer cell; CC50 MDCK / IC50 Caski),"IC50 (Caski cancer cell; Homo sapiens, Ca-Ski, 48 h, read-out: IC50 Caski)",TI (therapeutic index) (Hela cancer cell; CC50 MDCK / IC50 Hela),"IC50 (Hela cancer cell; Homo sapiens, HeLa, 48 h, read-out: IC50 Hela)"
O=C1O[C@H]([C@@H](O)CO)C(O)=C1O [Ascorbic acid],2.140 nm,2.140 ± 0.78,4.760 ± 0.05 µg/mL,10.75 ± 0.66 µg/mL,,,,,
COc1ccc2cc3[n+](cc2c1OC)CCc1cc2c(cc1-3)OCO2 [Berberine],,0.001 ± 0.66,86.29 ± 2.11 µg/mL,33.16 ± 1.60 µg/mL,113.8 ± 0.51 µg/mL,20.17,5.64 ± 0.11 µg/mL,25.29,4.5 ± 0.08 µg/mL
